Experimental data taken from ChEMBL document CHEMBL5653631, “A Potent and Selective ULK1 Inhibitor Suppresses Autophagy and Sensitizes Cancer Cells to Nutrient Stress” (iScience, 2018).
Values belong to the compound of their own block, whether it stands above or below them.

Columns and labels:
[1] = target: Tyrosine-protein kinase Fyn (Homo sapiens) (UniProt P06241); test: Inhibition of human recombinant FYN at 500 nM in presence of ATP by radiometric assay relative to control
[2] = target: Ribosomal protein S6 kinase alpha-1 (Homo sapiens) (UniProt Q15418); test: Inhibition of human recombinant RSK1 at 500 nM related to control ULK1
Chain of Ribosomal protein S6 kinase alpha-1 (Homo sapiens) (Q15418 whole entry): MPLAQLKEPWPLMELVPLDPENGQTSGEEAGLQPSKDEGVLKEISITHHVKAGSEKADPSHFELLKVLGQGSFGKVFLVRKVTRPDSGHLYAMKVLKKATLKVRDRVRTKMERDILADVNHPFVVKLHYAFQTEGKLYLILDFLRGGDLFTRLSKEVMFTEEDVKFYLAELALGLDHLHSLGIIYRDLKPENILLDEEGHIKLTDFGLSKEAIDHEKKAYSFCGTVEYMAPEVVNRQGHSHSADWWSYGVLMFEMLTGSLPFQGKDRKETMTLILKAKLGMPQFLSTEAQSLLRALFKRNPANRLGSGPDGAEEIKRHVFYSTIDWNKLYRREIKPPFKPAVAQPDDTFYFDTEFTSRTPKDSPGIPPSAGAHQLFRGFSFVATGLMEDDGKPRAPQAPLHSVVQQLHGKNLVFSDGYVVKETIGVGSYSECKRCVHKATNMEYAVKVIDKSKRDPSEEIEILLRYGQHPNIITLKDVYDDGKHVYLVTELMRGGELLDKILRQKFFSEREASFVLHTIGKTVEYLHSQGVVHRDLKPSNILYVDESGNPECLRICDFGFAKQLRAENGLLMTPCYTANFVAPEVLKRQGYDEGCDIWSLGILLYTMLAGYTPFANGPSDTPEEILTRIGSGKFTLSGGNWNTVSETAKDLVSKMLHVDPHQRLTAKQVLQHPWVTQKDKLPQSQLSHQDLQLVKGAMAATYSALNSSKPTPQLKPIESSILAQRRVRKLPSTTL

[3] = target: Cyclin-dependent kinase 2 (Homo sapiens) (UniProt P24941); test: Inhibition of human recombinant CDK2 at 15 nM in presence of ATP by radiometric assay relative to control
[4] = species: Homo sapiens; test: Inhibition of human recombinant KHS1 at 15 nM related to control ULK1
[5] = target: RAC-beta serine/threonine-protein kinase (Homo sapiens) (UniProt P31751); test: Inhibition of human recombinant AKT2 at 40 nM in presence of ATP by radiometric assay relative to control
Chain of RAC-beta serine/threonine-protein kinase (Homo sapiens) (P31751 whole entry): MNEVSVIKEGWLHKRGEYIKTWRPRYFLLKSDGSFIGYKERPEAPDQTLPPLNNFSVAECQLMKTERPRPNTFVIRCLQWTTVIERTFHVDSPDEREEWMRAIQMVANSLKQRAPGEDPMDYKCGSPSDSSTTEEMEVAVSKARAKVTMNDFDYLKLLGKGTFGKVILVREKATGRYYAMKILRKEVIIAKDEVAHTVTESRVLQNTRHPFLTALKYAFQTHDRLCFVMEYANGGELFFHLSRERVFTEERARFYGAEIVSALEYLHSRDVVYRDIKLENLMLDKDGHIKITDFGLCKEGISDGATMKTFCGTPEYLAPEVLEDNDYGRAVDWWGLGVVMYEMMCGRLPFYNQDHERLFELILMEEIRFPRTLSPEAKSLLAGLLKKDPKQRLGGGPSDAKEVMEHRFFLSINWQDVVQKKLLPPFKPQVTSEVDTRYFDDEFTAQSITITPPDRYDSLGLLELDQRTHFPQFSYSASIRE
Procedure, shortened: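 Panel of 327 recombinant human kinases in radiometric activity assays, each screened in duplicate at a single inhibitor concentration; percent activity remaining relative to vehicle control, percent inhibition taken as 100 minus activity remaining.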

[6] = target: Cyclin-dependent kinase-like 1 (Homo sapiens) (UniProt Q00532); test: Inhibition of human recombinant CDKL1 at 40 nM in presence of ATP by radiometric assay relative to control
Chain of Cyclin-dependent kinase-like 1 (Homo sapiens) (Q00532 whole entry): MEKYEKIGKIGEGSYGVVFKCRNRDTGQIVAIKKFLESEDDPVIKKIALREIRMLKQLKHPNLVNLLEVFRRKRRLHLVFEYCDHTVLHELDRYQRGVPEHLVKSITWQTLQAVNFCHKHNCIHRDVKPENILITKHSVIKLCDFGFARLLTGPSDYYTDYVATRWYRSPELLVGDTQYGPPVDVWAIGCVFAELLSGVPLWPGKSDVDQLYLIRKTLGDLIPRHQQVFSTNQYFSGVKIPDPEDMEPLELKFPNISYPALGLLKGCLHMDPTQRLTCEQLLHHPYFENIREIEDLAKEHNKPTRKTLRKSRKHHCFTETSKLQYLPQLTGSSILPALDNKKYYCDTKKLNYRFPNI

[7] = target: T1, Serine/threonine-protein kinase Sgk1 (Homo sapiens) (UniProt O00141); test: Inhibition of human recombinant SGK1 at 40 nM in presence of ATP by radiometric assay relative to control
T1 sequence (whole entry): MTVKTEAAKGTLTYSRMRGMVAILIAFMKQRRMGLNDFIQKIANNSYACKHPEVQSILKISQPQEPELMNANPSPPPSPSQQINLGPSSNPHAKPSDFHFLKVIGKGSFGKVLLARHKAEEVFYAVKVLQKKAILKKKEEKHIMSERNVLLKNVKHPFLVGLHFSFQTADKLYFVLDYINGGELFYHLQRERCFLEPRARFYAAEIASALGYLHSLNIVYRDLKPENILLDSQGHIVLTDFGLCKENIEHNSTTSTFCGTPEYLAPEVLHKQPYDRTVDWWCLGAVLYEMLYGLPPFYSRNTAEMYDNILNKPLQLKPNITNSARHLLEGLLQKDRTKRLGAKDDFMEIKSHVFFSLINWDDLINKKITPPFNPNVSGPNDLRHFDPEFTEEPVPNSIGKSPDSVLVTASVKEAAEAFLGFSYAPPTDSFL

[8] = target: TGF-beta receptor type-2 (Homo sapiens) (UniProt P37173); test: Inhibition of human recombinant TGFbR2 at 40 nM in presence of ATP by radiometric assay relative to control
Chain of TGF-beta receptor type-2 (Homo sapiens) (P37173 whole entry): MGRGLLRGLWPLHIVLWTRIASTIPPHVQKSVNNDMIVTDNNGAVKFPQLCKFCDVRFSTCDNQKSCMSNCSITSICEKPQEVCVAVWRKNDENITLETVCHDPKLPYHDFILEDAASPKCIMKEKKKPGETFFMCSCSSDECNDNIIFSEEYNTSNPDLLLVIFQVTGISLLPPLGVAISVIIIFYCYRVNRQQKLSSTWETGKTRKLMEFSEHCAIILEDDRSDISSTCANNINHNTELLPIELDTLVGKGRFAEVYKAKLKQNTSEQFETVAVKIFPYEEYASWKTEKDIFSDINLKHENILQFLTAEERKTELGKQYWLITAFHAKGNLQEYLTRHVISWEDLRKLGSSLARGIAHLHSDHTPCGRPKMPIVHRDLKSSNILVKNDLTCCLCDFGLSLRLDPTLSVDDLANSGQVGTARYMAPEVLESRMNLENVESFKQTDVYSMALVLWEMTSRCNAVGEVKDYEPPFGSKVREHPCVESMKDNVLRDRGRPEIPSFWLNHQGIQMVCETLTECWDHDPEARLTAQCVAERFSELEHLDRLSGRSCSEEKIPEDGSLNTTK

[9] = target: Calcium/calmodulin-dependent protein kinase type II subunit delta (Homo sapiens) (UniProt Q13557); test: Inhibition of human recombinant CaMK2d at 40 nM related to control ULK1
Chain of Calcium/calmodulin-dependent protein kinase type II subunit delta (Homo sapiens) (Q13557 whole entry): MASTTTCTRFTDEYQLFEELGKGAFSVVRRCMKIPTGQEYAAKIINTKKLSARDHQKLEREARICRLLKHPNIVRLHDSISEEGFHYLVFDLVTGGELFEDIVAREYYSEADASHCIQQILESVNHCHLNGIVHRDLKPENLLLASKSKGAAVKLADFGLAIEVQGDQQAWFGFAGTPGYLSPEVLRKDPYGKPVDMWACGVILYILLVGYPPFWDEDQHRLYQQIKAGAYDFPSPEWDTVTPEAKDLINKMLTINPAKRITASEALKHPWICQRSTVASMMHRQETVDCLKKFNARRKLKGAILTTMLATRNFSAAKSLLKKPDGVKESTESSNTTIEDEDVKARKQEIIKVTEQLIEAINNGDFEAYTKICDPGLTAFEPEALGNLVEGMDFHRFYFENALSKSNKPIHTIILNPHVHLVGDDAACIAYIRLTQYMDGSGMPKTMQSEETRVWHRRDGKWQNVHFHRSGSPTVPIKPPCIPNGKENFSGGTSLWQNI

[10] = target: T2, Myosin-IIIb (Homo sapiens) (UniProt Q8WXR4); test: Inhibition of human recombinant MYO3B at 40 nM related to control ULK1
T2 sequence (whole entry): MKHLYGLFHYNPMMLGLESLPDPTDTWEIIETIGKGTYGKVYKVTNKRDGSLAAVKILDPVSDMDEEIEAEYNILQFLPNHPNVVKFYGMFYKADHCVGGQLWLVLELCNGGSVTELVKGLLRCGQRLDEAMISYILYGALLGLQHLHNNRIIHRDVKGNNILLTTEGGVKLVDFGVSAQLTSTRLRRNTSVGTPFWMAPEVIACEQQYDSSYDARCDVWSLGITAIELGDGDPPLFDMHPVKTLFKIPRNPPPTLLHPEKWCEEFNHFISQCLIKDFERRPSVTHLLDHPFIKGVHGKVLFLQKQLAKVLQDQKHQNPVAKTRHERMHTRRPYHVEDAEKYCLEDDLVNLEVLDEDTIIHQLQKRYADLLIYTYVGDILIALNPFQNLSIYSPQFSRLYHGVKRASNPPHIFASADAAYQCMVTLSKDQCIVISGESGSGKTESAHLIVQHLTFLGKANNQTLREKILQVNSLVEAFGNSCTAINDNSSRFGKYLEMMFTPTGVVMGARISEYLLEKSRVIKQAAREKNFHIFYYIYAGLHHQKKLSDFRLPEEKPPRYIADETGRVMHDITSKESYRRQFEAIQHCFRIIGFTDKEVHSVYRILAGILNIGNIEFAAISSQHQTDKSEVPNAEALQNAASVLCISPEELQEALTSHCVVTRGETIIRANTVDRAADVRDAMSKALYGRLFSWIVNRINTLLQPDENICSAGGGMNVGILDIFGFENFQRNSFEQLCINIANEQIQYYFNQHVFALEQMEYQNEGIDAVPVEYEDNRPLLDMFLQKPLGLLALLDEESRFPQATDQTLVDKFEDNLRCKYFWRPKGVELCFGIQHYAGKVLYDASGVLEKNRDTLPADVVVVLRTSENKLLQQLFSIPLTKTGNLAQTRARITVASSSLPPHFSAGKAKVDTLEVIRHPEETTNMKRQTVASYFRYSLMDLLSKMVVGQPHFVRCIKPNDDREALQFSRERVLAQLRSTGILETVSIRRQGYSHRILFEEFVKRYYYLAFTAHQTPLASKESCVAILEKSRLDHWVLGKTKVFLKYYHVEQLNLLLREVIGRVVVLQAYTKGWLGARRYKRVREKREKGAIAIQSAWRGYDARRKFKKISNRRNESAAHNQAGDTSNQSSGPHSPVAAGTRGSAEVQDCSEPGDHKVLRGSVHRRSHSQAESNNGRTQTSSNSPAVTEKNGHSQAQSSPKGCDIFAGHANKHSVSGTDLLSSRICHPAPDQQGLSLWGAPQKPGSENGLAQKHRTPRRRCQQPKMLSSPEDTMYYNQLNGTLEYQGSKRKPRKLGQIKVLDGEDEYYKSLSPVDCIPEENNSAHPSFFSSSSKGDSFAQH

Chain of Tyrosine-protein kinase Fyn (Homo sapiens) (P06241 2-537 limits assumed): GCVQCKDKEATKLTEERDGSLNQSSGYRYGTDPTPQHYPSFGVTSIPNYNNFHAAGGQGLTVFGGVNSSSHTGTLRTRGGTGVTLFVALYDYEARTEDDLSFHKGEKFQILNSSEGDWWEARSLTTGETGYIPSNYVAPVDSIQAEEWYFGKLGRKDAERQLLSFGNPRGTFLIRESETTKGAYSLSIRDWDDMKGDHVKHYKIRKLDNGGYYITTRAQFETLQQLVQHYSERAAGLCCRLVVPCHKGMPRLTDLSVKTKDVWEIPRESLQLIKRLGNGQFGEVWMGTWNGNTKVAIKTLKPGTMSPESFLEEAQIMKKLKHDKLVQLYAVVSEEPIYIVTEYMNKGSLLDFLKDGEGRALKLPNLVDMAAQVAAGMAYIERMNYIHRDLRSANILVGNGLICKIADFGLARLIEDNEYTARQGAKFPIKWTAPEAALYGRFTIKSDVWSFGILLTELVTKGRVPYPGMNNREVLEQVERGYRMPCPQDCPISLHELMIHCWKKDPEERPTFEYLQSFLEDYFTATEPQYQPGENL

inhibition [1]: 19%
fold change (FC) [2]: 0.26
Compound: CNC(=O)c1ccccc1Oc1nc(Nc2cc(OC)c(OC)c(OC)c2)ncc1Br

inhibition [3]: 1%
fold change (FC) [4]: 0.16
Compound: CC(C)[C@H](NC(=O)c1cc(-c2cnn3cc(-c4ccc(OCCN5CCCCC5)cc4)cnc23)cs1)C(F)(F)F

inhibition [5]: 10%
inhibition [6]: 15%
inhibition [7]: 7%
inhibition [8]: 47%
fold change (FC) [9]: 0.01
fold change (FC) [10]: 0
Compound: O=C(N[C@@H](C1CC1)C(F)(F)F)c1cc(-c2cnn3cc(-c4ccc(F)cc4)cnc23)cs1
